One assay has as its target Mcl-1 (Mcl-1ΔN170ΔC23) (Homo sapiens, UniProt Q07820). The assay can be described thus: Fluorescence polarization assay. The assay is classed as binding. The method, boiled down:
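Human Mcl-1ΔN170ΔC23 was expressed His-SUMO-tagged in E. coli Rosetta BL21(DE3), Ni-purified, ULP1-cleaved, then SEC-purified. Protein was serially diluted in 20 mM Tris pH 8.0, 50 mM NaCl with FITC-labelled BH3 peptide (10 nM), shaken 1 min, and incubated 10 min at room temperature in the dark. Polarization (mP) was read in at least three replicates, and Kd was obtained by sigmoidal dose-response nonlinear regression.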
In general terms: Polarisation of emitted light reports the rotation of a fluorescent probe.

In another assay the target is FITC-Bmf BH3. The assay is described as follows: fluorescence polarisation.
A further assay addresses FITC-Bim BH3. The assay is described as follows: fluorescence polarisation.
The target in another assay is T1, Bcl-2ΔC32ΔLoop (human, UniProt P10415;Q07817).
T1 chain: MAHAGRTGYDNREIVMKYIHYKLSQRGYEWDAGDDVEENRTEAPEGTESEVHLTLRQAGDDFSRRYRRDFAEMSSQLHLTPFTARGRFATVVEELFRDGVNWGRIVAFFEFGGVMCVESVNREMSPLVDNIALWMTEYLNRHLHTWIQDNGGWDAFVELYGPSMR
The assay is described as follows: crystal structure.

A further assay concerns the target Bcl-xLΔC25ΔLoop (human, UniProt Q07817-1 1-208, removes the unstructured loop between residues 46–82). The assay can be described thus: crystal structure.
The target of a further assay is R139A Bcl-xL (human, UniProt Q07817-1 1-208, R139A). The assay can be described thus: fluorescence polarisation.
Another assay deals with R146A Bcl-2 (human, UniProt P10415 1-207, R146A). The assay is described as follows: fluorescence polarisation.
R146A Bcl-2, sequence (P10415 1-207 R146A): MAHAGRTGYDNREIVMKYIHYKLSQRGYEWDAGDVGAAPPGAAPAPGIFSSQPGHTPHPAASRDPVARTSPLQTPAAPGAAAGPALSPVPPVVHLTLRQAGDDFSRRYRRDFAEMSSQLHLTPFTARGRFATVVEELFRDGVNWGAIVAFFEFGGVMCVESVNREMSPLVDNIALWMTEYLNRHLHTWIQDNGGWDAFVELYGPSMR
The next assay addresses Bcl-2ΔC32 (human, UniProt P10415 1-207). The assay can be described thus: fluorescence polarisation.
The target in a further assay is Bcl-xLΔC25 (human, UniProt Q07817-1 1-208). The assay can be described thus: fluorescence polarisation.

Ends that are not written are not given here. Peptide text beside a SMILES is read from it. * marks the point of attachment. FITC = O=C1OC2(c3ccc(O)cc3Oc3cc(O)ccc32)c2ccc(NC(=S)*)cc21

By Kd is commonly meant the free concentration of one partner at which half of the binding sites on the other are occupied at equilibrium, for simple one-to-one binding.

Mcl-1 (Mcl-1ΔN170ΔC23), sequence (Q07820 171-327 limits assumed, stated change not applied): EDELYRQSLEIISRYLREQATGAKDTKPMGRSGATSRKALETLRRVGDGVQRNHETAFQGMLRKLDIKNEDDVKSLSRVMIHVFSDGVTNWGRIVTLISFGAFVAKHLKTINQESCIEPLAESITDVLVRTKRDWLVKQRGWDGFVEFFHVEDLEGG

On Mcl-1 (Mcl-1ΔN170ΔC23), `CC[C@H](C)[C@H](NC(=O)[C@H](CS)NC(=O)[C@H](CCC(N)=O)NC(=O)[C@H](CC(C)C)NC(=O)[C@H](CCCCN)NC(=O)[C@H](CCCNC(=N)N)NC(=O)[C@H](C)NC(=O)[C@@H](NC(=O)[C@H](CCC(N)=O)NC(=O)[C@@H](NC(=O)[C@H](CCC(=O)O)NC(=O)[C@H](C)NC(=O)[C@H](CCC(N)=O)NC(=O)[C@H](Cc1c[nH]cn1)NC(=S)Nc1ccc2c(c1)C(=O)OC21c2ccc(O)cc2Oc2cc(O)ccc21)C(C)C)[C@@H](C)CC)C(=O)N[C@@H](C)C(=O)N[C@@H](CC(=O)O)C(=O)N[C@@H](CCC(N)=O)C(=O)N[C@@H](Cc1ccccc1)C(=O)N[C@@H](Cc1c[nH]cn1)C(=O)N[C@@H](CCCNC(=N)N)C(=O)N[C@@H](CC(C)C)C(=O)N[C@@H](Cc1c[nH]cn1)C(=O)N[C@H](C(=O)N[C@@H](CCC(N)=O)C(=O)N[C@@H](CCC(N)=O)C(=O)O)C(C)C` [FITC-Bmf BH3] ({FITC}-HQAEVQIARKLQCIADQFHRLHVQQ-OH) had a Kd of 185 nM. In turn, “Mcl-1 with Ala-227 substituted by Asp (from UniProt Q07820 171-327) (domain or fragment)” displayed a Kd with FITC-Bmf BH3 of 49 nM. With “Mcl-1ΔN170ΔC23 (from UniProt Q07820 171-327) (domain or fragment)”, the Kd was determined as 185 nM with FITC-Bmf BH3 and 5.8 nM with FITC-Bim BH3.

B1: 21-mer Bmf BH3 peptide (peptide)
peptide: EVQIARKLQCIADQFHRLHVQ
With B1, in the assay with Bcl-2ΔC32ΔLoop, the binding result is recorded as “binds”.

B2: 25-mer Bmf BH3 peptide (peptide)
peptide: HQAEVQIARKLQCIADQFHRLHVQQ
With B2, the binding result in the assay with Bcl-xLΔC25ΔLoop was “binds”.

B3: FITC-Bmf BH3 (peptide)
peptide: {FITC}-HQAEVQIARKLQCIADQFHRLHVQQ
For the molecule B3, the Kd was determined as 1240 nM in the assay with R139A Bcl-xL, 623 nM in the assay with R146A Bcl-2, 5.2 ± 0.3 nM with Bcl-2ΔC32 and 5.1 ± 0.4 nM with Bcl-xLΔC25.
